# Screening results (PubChem)
# GSH bead fluor: compound fluoresces at 488/530 nm on GSH beads. GSH beads flow cytometry, compound fluorescence 488/530 nm; stronger effect = higher value. fluorescence (KMESF) at 10 µM. hit rate 0.25% among 190,000; in the data active means fluorescence above about 89;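 further: glutathione beads carrying GST-tagged Bcl family fusion proteins plus one bare bead set; values are compound well signal with DMSO vehicle wells as background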
# Lmaj promast: reduces viability of Leishmania major promastigotes | hit rate 9% among 200,000 | resazurin fluorescence viability | inhibition, % at 10 µM;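 further: promastigotes grown with compound for 44 hours at 28 °C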
# ABCG2 block: blocks JC-1 efflux by human ABCG2 transporter; inhibition, % at 6.6 µM; Q9UNQ0; IgMXP3 cells, flow cytometry; hit rate 0.1% among 190,000;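 active means inhibition above 80%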;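 further: 0% = DMSO and 100% = nicardipine control wells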
# Target sequence (Q9UNQ0 whole entry, looked up): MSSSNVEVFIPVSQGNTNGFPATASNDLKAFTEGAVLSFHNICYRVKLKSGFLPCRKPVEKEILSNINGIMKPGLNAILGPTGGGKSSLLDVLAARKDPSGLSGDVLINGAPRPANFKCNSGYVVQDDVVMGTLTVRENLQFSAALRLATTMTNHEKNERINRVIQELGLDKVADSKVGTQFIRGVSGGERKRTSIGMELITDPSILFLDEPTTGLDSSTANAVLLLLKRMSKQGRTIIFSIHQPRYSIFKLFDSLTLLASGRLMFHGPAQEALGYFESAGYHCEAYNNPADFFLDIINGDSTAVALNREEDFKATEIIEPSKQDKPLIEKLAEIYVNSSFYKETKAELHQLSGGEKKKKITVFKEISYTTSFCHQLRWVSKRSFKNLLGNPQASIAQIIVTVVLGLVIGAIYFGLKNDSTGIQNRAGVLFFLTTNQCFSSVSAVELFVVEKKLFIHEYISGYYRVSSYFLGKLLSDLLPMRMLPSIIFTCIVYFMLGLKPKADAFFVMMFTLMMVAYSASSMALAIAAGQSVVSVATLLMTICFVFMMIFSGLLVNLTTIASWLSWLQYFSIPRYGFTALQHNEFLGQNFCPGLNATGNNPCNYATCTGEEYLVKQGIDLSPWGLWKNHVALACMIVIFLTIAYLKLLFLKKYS
#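 Assay system – ABCG2 IgMXP3 and barcoded ABCB1 CCRF-Adr cell mix · Input – 3 million cells/mL in well · Reagent – JC-1 fluorescent substrate · Compound – single test compound dose, 6.6 µM final · Timing – 10 min exposure at 25 °C with rotation, no wash · Detection – flow cytometry of retained JC-1 fluorescence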
# ABCB1 block: inhibitors of human ABCB1 transporter, ABCG2 counter-screen; P08183; CCRF-Adr cells, JC-1 efflux, flow cytometry; inhibition, % at 6.6 µM; hit rate 0.067% among 190,000; in the data active means inhibition above about 40%;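 further: 0% = vehicle and 100% = reference inhibitor; higher value means more JC-1 retained so stronger ABCB1 efflux block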
# PKD1 kinase inh: PKD1 (human) kinase inhibition; hit rate 0.056% among 200,000; Q15139; AID 797; inhibition, % (test concentration not listed); PKD1 kinase fluorescence polarization assay
# Avidin fluor: compound fluoresces at 488/530 nm on avidin beads; compound fluorescence 488/530 nm, flow cytometry; stronger effect = higher value; fluorescence (KMESF) at 10 µM; hit rate 0.38% among 220,000; AID 1775; in the data active means fluorescence above about 47
# An asterisk follows results filed as active; / = no result given. Only a selection was taken, and hits are over-represented in it overall. Unless noted, no stated cut-off is given here; in the data, active means inhibition above about 50%; inactive means the rest.
SMILES,GSH bead fluor,Lmaj promast,ABCG2 block,ABCB1 block,PKD1 kinase inh,Avidin fluor
CCNC(=O)CSc1nnc(CN2CCCCCC2=O)n1-c1ccccn1,15,-10,1,0,0,26
CCC(C)NS(=O)(=O)c1ccc(S(=O)(=O)N2CCCC3(CCCCC3)C2)cc1 (centres undefined),23,28,1,0,-12,29
O=C(COc1ccc(C(=O)c2ccccc2)cc1)NC1CCCCC1,10,53*,8,/,-19,15
Cc1ccc(/C=N/N2CCN(Cc3ccc(Cl)cc3)CC2)o1,23,52*,7,1,1,10
CSCCC(NC(=O)c1cccc(S(=O)(=O)N2CCOCC2)c1)C(=O)Nc1ccc(F)cc1 (centres undefined),8,73*,48,1,-13,14
C=CCn1c(SCc2csc(-c3ccc(C)cc3)n2)nnc1-c1ccccc1OC,11,100*,58,3,-2,22
CCOc1ccc(NC(=S)N(CCc2c(C)[nH]c3ccccc23)Cc2cccnc2)cc1,14,100*,23,3,-1,5
CCC(C)NCCCCOc1ccc(C)cc1[N+](=O)[O-] (centres undefined),16,88*,1,0,11,10
CNC(=S)NNC(=O)c1noc(C)c1C(=O)N1CCN(C(c2ccccc2)c2ccccc2)CC1,13,-6,-1,-1,-9,14
C=CCC(CC=C)(NC(=O)c1ccccc1C)c1ccccc1,15,-2,0,0,-6,31
Cn1c(=O)c(C(=O)COC(=O)c2cc(-c3ccccc3)nc3ccccc23)c(N)n(Cc2ccccc2)c1=O,17,100*,-4,1,1,9
N#Cc1ccc(-c2ccc(OCC(=O)NCCCN3CCCC3=O)cc2)cc1,27,12,12,1,-3,9
Cn1cc(CN2CCCC(CO)(Cc3ccccc3)C2)c2ccccc21 (centres undefined),8,43,3,1,-7,2
COC(=O)c1ccc(Oc2nc(Nc3ccc(C)c(C)c3)nc(N(C)C)n2)cc1,19,74*,6,2,-2,27
CCC(=O)Nc1nc2ccccc2n1Cc1ccccc1,37,40,0,0,-9,5
Cc1ccc2cccc(OCCOCCOc3ccccc3Br)c2n1,11,67*,-1,0,-6,13
O=C(Nc1ccccc1O)c1ccc(NS(=O)(=O)c2cccc3cccnc23)cc1,31,-5,1,3,3,7
CC1=C(CC/C(C)=N/NC(N)=S)C(C)(C)CCC1,18,100*,0,0,-1,7
CCN(CCCNC(=O)COc1cc(=O)n(C)c2ccccc12)c1ccccc1,16,65*,6,1,-6,13
CC(NCC(O)COC1CCC(C(C)(C)C)CC1)c1ccccc1 (centres undefined),69,100*,1,1,-3,/
CS(=O)(=O)c1ccc2nc(NC(=O)c3cc(-c4ccccc4)nn3-c3ccccc3)sc2c1,8,100*,-3,0,0,3
CCCCCCNC(=O)CCCCCNS(=O)(=O)c1ccc(OC)cc1,28,0,4,2,-6,6
Cc1ccc(-c2nn(CC(=O)NCc3cc(-c4nn(C)c(=O)c5ccccc45)ccc3C)c(=O)c3ccccc23)cc1,25,2,4,4,1,487*
CCOc1ccc2nc(SCC(=O)N3CCCCCC3)c(C#N)cc2c1,13,64*,57,4,-6,7
N=C(SC1CC(=O)N(c2ccc(F)cc2)C1=O)N1N=C(c2ccccc2)CC1c1ccccc1 (centres undefined),13,16,-3,-1,-8,14
SMILES,GSH bead fluor,Lmaj promast,ABCG2 block,ABCB1 block,PKD1 kinase inh,Avidin fluor
Cc1ccc(C(=O)NNC(=S)NC(=O)c2ccc(Cl)cc2)cc1,14,64*,-1,0,-3,36
CCOC(=O)C1CCN(C(=O)c2c(C)oc3c2C(=O)c2ccccc2C3=O)CC1,12,100*,2,0,-5,5
Cc1c2c(nc3ccccc13)CCC(C(C)(C)C)C2 (centres undefined),12,49,8,0,-1,11
Cc1ccc(C)c(N2CCN(C(=S)NC3CCCCC3)CC2)c1,10,58*,19,0,0,11
Cc1cc(C)nc(NC(=NCCc2c[nH]c3ccccc23)NC(=O)Nc2ccccc2)n1,10,73*,-1,0,0,10
COc1ccccc1N(C1=NCCCS1)S(=O)(=O)c1ccc(C(C)(C)C)cc1,18,20,8,4,6,6
O=C(CSc1ccc2ccccc2c1)Nc1ccc(S(=O)(=O)Nc2nccs2)cc1,5,54*,-24,-2,-11,11
Cc1ccc(OCC(=O)N/N=C/c2cc([N+](=O)[O-])ccc2N2CCCCC2)cc1,13,96*,15,2,-3,5
Cc1ccc(CN2CCN(Cc3cccc4c3OCO4)CC2CCO)cc1 (centres undefined),16,58*,1,1,6,7
Cc1onc(-c2ccccc2Cl)c1C(=O)Nc1ccccc1,18,-3,1,0,-9,21
COc1ccc(CNC(=O)COC(=O)c2cnccn2)cc1,17,0,4,1,-4,37
O=C(CCc1ccc(Oc2cc([N+](=O)[O-])cc([N+](=O)[O-])c2)cc1)N1CCCCCC1,10,98*,10,2,6,2
CCc1ccc(/C=c2\s/c(=C\C(=O)C(C)(C)C)[nH]c2=O)cc1,18,39,5,1,-5,9
COc1cnc(-c2ccccn2)nc1Sc1ccccc1Cl,15,101*,4,1,-1,22
O=S(=O)(NCc1ccccc1)c1cccs1,54,5,0,0,1,13
CS(=O)(=O)c1ccc(Cl)c(NC(=O)C2CC(=O)N(Cc3ccccc3)C2)c1 (centres undefined),25,-5,3,1,7,9
Cc1ccc(N(CC(=O)NCC2CCCO2)C(=O)Cn2nnc(-c3cccs3)n2)cc1 (centres undefined),15,1,4,1,1,6
CN1CCN(C(=O)CCc2ccc(S(=O)(=O)NC3CCCCC3)cc2)CC1,24,4,-2,0,1,9
COc1ccc(C(C(=O)NC(C)(C)C)N(Cc2cccs2)C(=O)CCC(=O)Nc2cc(C)on2)cc1 (centres undefined),17,97*,9,1,-12,6
Cc1cc(C)c(O)c(-c2cc(C(=O)Nc3ccc(S(=O)(=O)N4CCOCC4)cc3)[nH]n2)c1,26,90*,-2,-1,6,17
Cc1cccc(N2C(=O)C(Oc3ccc(Cl)cc3Cl)C2C=O)c1C (centres undefined),4,100*,7,3,-6,10
